Published values from different studies.
Protocols differ between the studies behind these lines.
Target: Mitogen-activated protein kinase 11 (MAPK11, Homo sapiens, UniProt Q15759)

C[C@@H](c1cccc(C#N)c1)n1cc(Cl)cc(C(N)=O)c1=N
remaining binding (cell-free assay; competition with immobilised ligand; 1 µM): 93%

COc1cc(/C=C/C(=O)CC(=O)/C=C/c2ccc(O)c(OC)c2)ccc1O
activity vs control (enzyme activity; inhibitor; 1 µM): 101%

O=C(NS(=O)(=O)c1ccc(NCC2CCOCC2)c([N+](=O)[O-])c1)c1ccc(N2CCN(Cc3ccc(C(F)(F)F)cc3-c3ccc(Cl)cc3)CC2)cc1Oc1cnc2[nH]ccc2c1
remaining binding (cell-free assay; competition with immobilised ligand; 1 µM): 78%

CCCS(=O)(=O)Nc1ccc(F)c(C(=O)c2c[nH]c3ncc(-c4ccc(Cl)cc4)cc23)c1F
inhibition (enzyme activity; inhibitor; 1 µM): < 10%

CC(=O)N1CCC(c2ccc(C(=O)NC(=N)N)cc2C(F)(F)F)CC1
remaining binding (cell-free assay; competition with immobilised ligand; 1 µM): 88%

CS(=O)(=O)Nc1cccc(-c2csc(NC(=O)CSc3nc4nccnc4c(=O)n3CCc3ccccc3)n2)c1
inhibition (enzyme activity; inhibitor; 10 µM): 7%

Cn1c2c(Cl)c(Cl)ccc2c2cn[nH]c(=O)c21
ΔTm (thermal stability; DSF; 10 µM): 0.1 °C

CNCc1ccc(-c2cc(-c3nc(-c4ccc(S(=O)(=O)C(C)C)cc4)cnc3N)on2)cc1
inhibition (enzyme activity; inhibitor; 0.4 µM): 2%

Cn1c2c(c3ccc(Cl)c(Cl)c31)C(C#N)C1(CCCCC1)NC2=O (racemic)
ΔTm (thermal stability; DSF; 10 µM): 0.1 °C

CN(c1ncccc1CNc1nc(Nc2ccc3c(c2)CC(=O)N3)ncc1C(F)(F)F)S(C)(=O)=O
inhibition (enzyme activity; inhibitor; 1 µM): 7.8%

CCN(CC)c1ccc(C2=NNC(=O)CC2C)cc1[N+](=O)[O-] (stereo not drawn)
remaining activity (enzyme activity; inhibitor; 10 µM): 97%

Cn1c2c(c3ccc(Cl)c(Cl)c31)C(C#N)C(C)(C)NC2=O (stereo not drawn)
ΔTm (thermal stability; DSF; 10 µM): 0.8 °C

Cc1sc(C(=O)NC2COC2)cc1-n1cc(NC(=O)Nc2c(F)cccc2Cl)cn1
remaining activity (enzyme activity; inhibitor; 10 µM): 94.3%

Cc1ccc(Nc2nccc(N(C)c3ccc4c(C)n(C)nc4c3)n2)cc1S(N)(=O)=O
inhibition (enzyme activity; inhibitor; 10 µM): 64%

CC(C)(C)c1nc(-c2cccc(NS(=O)(=O)c3c(F)cccc3F)c2F)c(-c2ccnc(N)n2)s1
remaining activity (enzyme activity; inhibitor; radiometric; 1 µM): 104%

O=C(N1CCS(=O)(=O)CC1)N1C[C@H](c2ccc(OC(F)(F)F)cc2)C[C@H](c2nc(C3CC3)no2)C1
remaining binding (cell-free assay; competition with immobilised ligand; 1 µM): 100%

Cn1c(=O)n(-c2ccc(C(C)(C)C#N)cc2)c2c3cc(-c4cnc5ccccc5c4)ccc3ncc21
remaining activity (enzyme activity; inhibitor; 10 µM): 96%

Cc1noc([C@H]2C[C@@H](c3ccc(C(F)(F)F)cc3)CN(C(=O)N3CCS(=O)(=O)C3)C2)n1
remaining binding (cell-free assay; competition with immobilised ligand; 1 µM): 100%

C[S+]([O-])c1ccc(-c2nc(-c3ccncc3)c(-c3ccc(F)cc3)[nH]2)cc1 (stereo not drawn)
remaining signal (cell-free assay; 0.5 µM): 68.9%

CC(C)(C)C(=O)c1sc(NC2CCCCC2)nc1N
remaining activity (enzyme activity; inhibitor; 10 µM): 82%

CNCc1ccccc1-c1csc([C@H](C)Nc2nc(C)nc3cc(OC)c(OC)cc23)c1
remaining binding (cell-free assay; competition with immobilised ligand; 1 µM): 100%
